Activity calls are given as the source filed them. The rule behind the calls is not given here. Where a SMILES comes first, the peptide text is derived from it.
Tests used:
Keratinocyte = test: Cytotoxicity against human epidermal keratinocytes assessed as decrease in cell viability at 128 ug/ml after 24 hrs by Alamar blue assay
Procedure, shortened: (§1)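 Cells treated in 96-well culture plates in triplicate at 128 μg/mL. Viability measured 24 h after treatment with the redox dye Alamar Blue. Fluorescence read at 560/12 nm excitation and 590 nm emission, at time zero and 4 h after dye addition.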

Candida albicans = test: Antimicrobial activity against Candida albicans ATCC 14035 at 128 ug/ml after 22 hrs by micro broth dilution assay; format: functional, organism-based
Procedure, shortened: (§2)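 CLSI-standard 96-well broth microdilution, run in triplicate. Test concentration 128 μg/mL. Optical density read at time zero and at the final time point; growth inhibition calculated from the change after 22 h incubation.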

MCF7 = test: Cytotoxicity against human MCF7 cells assessed as decrease in cell viability at 128 ug/ml after 24 hrs by Alamar blue assay; format: functional, cell-based; procedure, shortened: as §1
BJ = test: Cytotoxicity against human BJ cells assessed as decrease in cell viability at 128 ug/ml after 24 hrs by Alamar blue assay; format: cell-based; procedure, shortened: as §1
Staphylococcus warneri = test: Antimicrobial activity against Staphylococcus warneri ATCC 17917 at 128 ug/ml after 22 hrs by micro broth dilution assay; format: functional, organism-based; procedure, shortened: as §2
Homo sapiens = organism: Homo sapiens; test: Cytotoxicity against human HTB-26 cells assessed as decrease in cell viability at 128 ug/ml after 24 hrs by Alamar blue assay; format: functional, cell-based; procedure, shortened: as §1
Enterococcus faecium = test: Antimicrobial activity against vancomycin-resistant Enterococcus faecium EF379 at 128 ug/ml after 22 hrs by micro broth dilution assay; format: functional, organism-based
Procedure, shortened: (§3)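 CLSI 96-well microbroth dilution, triplicate; tested at 128 μg/mL; strains MRSA ATCC 33591 and VRE E. faecium EF379; optical density read at time zero and after 22 h incubation to give growth inhibition.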

Staphylococcus aureus = test: Antimicrobial activity against methicillin-resistant Staphylococcus aureus ATCC 33591 at 128 ug/ml after 22 hrs by micro broth dilution assay; format: functional, organism-based; procedure, shortened: as §3
Pseudomonas aeruginosa = test: Antimicrobial activity against Pseudomonas aeruginosa ATCC 14210 at 128 ug/ml after 22 hrs by micro broth dilution assay; format: functional, organism-based; procedure, shortened: as §2

Compound	Activity (Keratinocyte)	Activity (Candida albicans)	Activity (MCF7)	Activity (BJ)	Activity (Staphylococcus warneri)	Activity (Homo sapiens)	Activity (Enterococcus faecium)	Activity (Staphylococcus aureus)	Activity (Pseudomonas aeruginosa)
CC[C@@H](C)[C@H]1NC(=O)[C@H](Cc2ccccc2)NC(=O)[C@@H]([C@H](C)CC)NC(=O)[C@@H](C(C)C)NC(=O)[C@@H]([C@H](C)CC)NC(=O)[C@H]([C@@H](C)CC)NC(=O)[C@@H](C)NC1=O	Non-Toxic	inactive	inactive	Non-Toxic	inactive	inactive	inactive	inactive	inactive
CC[C@@H](C)[C@H]1NC(=O)[C@@H](C)NC(=O)[C@H](Cc2ccccc2)NC(=O)[C@@H](CC(C)C)NC(=O)[C@@H](C(C)C)NC(=O)[C@H](Cc2ccccc2)NC(=O)[C@@H]([C@H](C)CC)NC1=O (HELM PEPTIDE1{F.[dA].[dI].[dI].F.[dV].[dL]}$PEPTIDE1,PEPTIDE1,1:R1-7:R2$$$V2.0)	Non-Toxic	inactive	inactive	Non-Toxic	inactive	inactive	inactive	inactive	inactive
CC(C)[C@H]1NC(=O)[C@H](Cc2ccccc2)NC(=O)[C@@H](C(C)C)NC(=O)[C@@H](C(C)C)NC(=O)[C@@H](C(C)C)NC(=O)[C@H](Cc2ccccc2)NC(=O)[C@@H](Cc2ccccc2)NC1=O (HELM PEPTIDE1{F.[dV].[dF].F.[dV].[dV].[dV]}$PEPTIDE1,PEPTIDE1,1:R1-7:R2$$$V2.0)	Non-Toxic	inactive	inactive	Non-Toxic	inactive	inactive	inactive	inactive	inactive
CC(C)C[C@@H]1NC(=O)[C@@H](C(C)C)NC(=O)[C@@H](C(C)C)NC(=O)[C@@H](C(C)C)NC(=O)[C@H](Cc2ccccc2)NC(=O)[C@@H](Cc2ccccc2)NC(=O)[C@@H](C(C)C)NC1=O (HELM PEPTIDE1{F.[dV].[dV].[dV].L.[dV].[dF]}$PEPTIDE1,PEPTIDE1,1:R1-7:R2$$$V2.0)	Non-Toxic	inactive	inactive	Non-Toxic	inactive	inactive	inactive	inactive	inactive
